Screening results (PubChem BioAssay)
T cruzi growth: T. cruzi proliferation inhibition; inhibition, % at 8.34 µM; 77,000 compounds, 5.9% hits; T. cruzi beta-gal in NIH3T3, GalScreen luminescence, 90 h;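 active means mean inhibition above about 93%, with at least 55% of replicates each passing it, limit read from the data, passing the limit was not always enough; inconclusive means only one of those two conditions holds; inactive means neither condition holds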
GASC1 inh: KDM4C (human) demethylase inhibition; Q9H3R0; GST-KDM4C 2-372, H3K9me3 peptide, LANCE TR-FRET; inhibition, % at 12.5 µM; 96,000 compounds, 0.15% hits;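 active means mean replicate inhibition above about 25%, with at least 55% of replicates also reaching it, limit read from the data, passing the limit was not always enough; inconclusive means only one of those two conditions met; inactive means neither condition met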
Target sequence (Q9H3R0 2-372 limits assumed): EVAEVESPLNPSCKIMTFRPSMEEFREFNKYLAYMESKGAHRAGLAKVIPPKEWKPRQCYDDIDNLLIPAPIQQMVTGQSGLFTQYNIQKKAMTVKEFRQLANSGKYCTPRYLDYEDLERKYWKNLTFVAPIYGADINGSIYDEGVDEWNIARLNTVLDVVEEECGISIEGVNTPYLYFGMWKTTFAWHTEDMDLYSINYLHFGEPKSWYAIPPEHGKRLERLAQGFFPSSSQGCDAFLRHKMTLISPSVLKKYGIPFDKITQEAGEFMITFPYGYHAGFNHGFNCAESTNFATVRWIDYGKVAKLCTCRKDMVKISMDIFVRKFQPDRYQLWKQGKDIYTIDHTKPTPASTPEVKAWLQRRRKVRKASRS
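Test system: N-terminal GST-fused human GASC-1 (KDM4C) fragment, residues 2-372; quantity: GASC-1 enzyme at 10 nM final in reaction; dosing: single dose; schedule: 30 min demethylation and 1 h detection at room temperature; signal: LANCE TR-FRET, excitation 340 nm, emissions 618 and 671 nm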
IDH1 R132H inh: inhibitors of human IDH1 R132H; 70,000 compounds, 0.18% hits; IDH1 R132H reductase, diaphorase/resazurin fluorescence, 60 min; inhibition, % at 10 µM; O75874; in the data active means inhibition above about 34%; inconclusive means no clear call, values can overlap the other calls; inactive means below about 11%
Target sequence (O75874 whole entry R132H): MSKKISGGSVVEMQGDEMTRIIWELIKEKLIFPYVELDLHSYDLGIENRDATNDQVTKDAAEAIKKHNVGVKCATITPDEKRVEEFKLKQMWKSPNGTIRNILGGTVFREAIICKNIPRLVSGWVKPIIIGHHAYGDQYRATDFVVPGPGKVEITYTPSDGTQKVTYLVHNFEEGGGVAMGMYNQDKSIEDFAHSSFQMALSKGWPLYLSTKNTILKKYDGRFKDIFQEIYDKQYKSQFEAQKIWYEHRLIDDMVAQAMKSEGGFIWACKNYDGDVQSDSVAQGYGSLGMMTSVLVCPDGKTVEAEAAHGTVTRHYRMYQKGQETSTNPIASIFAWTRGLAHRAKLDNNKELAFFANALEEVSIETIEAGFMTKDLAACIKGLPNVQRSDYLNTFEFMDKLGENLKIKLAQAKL
Pf Dd2 growth: blocks growth of Plasmodium falciparum Dd2 parasites. AID 1159554. 94,000 compounds, 2.3% hits. P. falciparum Dd2 growth, SYBR Green, 72 h; stronger effect = lower value. activity change, % at 10 µM; in the data active means activity change below about -80%; inconclusive means no clear call, values can overlap the other calls
Of the large screens only hits and unclear results are named; the others gave an inactive call; ! = not confirmed by another sample. The list is not random: actives were taken first. Their share in the collection is about 5.8%.

Cc1ccc(S(=O)(=O)Nc2ccc3c(c2)CC(=O)N([C@H](C)CO)C[C@H](C)[C@H](CN(C)Cc2ccc(C(=O)Nc4ccccc4N)cc2)O3)cc1	Pf Dd2 growth -88.1
C[C@@H]1CCCCO[C@H](CN(C)Cc2ccc(C(F)(F)F)cc2)[C@@H](C)CN([C@H](C)CO)C(=O)c2cc(NC(=O)CCCCCC(=O)Nc3ccccc3N)ccc2O1	Pf Dd2 growth -93 (no result: T cruzi growth, IDH1 R132H inh)
O=C(CSc1nnc(-c2ccccc2O)n1-c1ccccc1)Nc1ccccc1Cl	none (no result: T cruzi growth, GASC1 inh, Pf Dd2 growth)
Cc1ccccc1NC(=O)CSc1n[nH]c(-c2ccncc2)n1	none (no result: T cruzi growth, GASC1 inh, Pf Dd2 growth)
CC1=CC=C(C=O)C(C)(C)C1OC(=O)/C=C(\C)CO (stereo unspecified)	none (no result: T cruzi growth, GASC1 inh, Pf Dd2 growth)
C[C@@H]1CN([C@@H](C)CO)C(=O)c2ccccc2-c2ccccc2CO[C@H]1CN(C)C(=O)Nc1cccc(C(F)(F)F)c1	Pf Dd2 growth -87 (no result: IDH1 R132H inh)
C[C@H]1CN([C@@H](C)CO)C(=O)c2cccc(NC(=O)CCCCCC(=O)Nc3ccccc3N)c2O[C@@H]1CN(C)C(=O)Nc1ccc(C(F)(F)F)cc1	Pf Dd2 growth -82.0 (no result: T cruzi growth)
CN(C)c1ccc2c(c1)[C@H]1C[C@H](CC(=O)NCc3ccccc3)O[C@H](CO)[C@H]1O2	GASC1 inh 44
N#Cc1ccc(-c2ccc([C@@H]3[C@@H]4CN(C(=O)Nc5ccc6c(c5)OCO6)C[C@H]3N4)cc2)cc1	Pf Dd2 growth -87 (no result: T cruzi growth, IDH1 R132H inh)
C[C@@H]1CN([C@H](C)CO)C(=O)c2cc(NC(=O)Nc3ccccc3)ccc2O[C@@H](C)CCCCO[C@@H]1CN(C)Cc1ccccc1	Pf Dd2 growth -82.1 (no result: T cruzi growth)
O=C(CSc1nc2cc3ccccc3cc2[nH]1)Nc1ccccc1Cl	none (no result: T cruzi growth, GASC1 inh, Pf Dd2 growth)
Cc1noc(C)c1NC(=O)Nc1ccc2c(c1)C(=O)N([C@H](C)CO)C[C@@H](C)[C@@H](CN(C)S(C)(=O)=O)O2	Pf Dd2 growth -91.6 (no result: IDH1 R132H inh)
COc1ccc(NC(=O)Nc2ccc3c(c2)C(=O)N([C@@H](C)CO)C[C@@H](C)[C@@H](CN(C)Cc2ccc4c(c2)OCO4)OCCCC[C@@H](C)O3)cc1	Pf Dd2 growth -83.0
COc1ccc(N(C(C)C(=O)Nc2ccccc2Cl)S(C)(=O)=O)cc1 (stereo unspecified)	none (no result: T cruzi growth, GASC1 inh, Pf Dd2 growth)
COc1ccc(Cn2c(C)cc(O)cc2=O)cc1OC	none (no result: T cruzi growth, GASC1 inh, Pf Dd2 growth)
COc1ccccc1-c1nnc(SCC(=O)c2ccc(NC(C)=O)cc2)o1	none (no result: T cruzi growth, GASC1 inh, Pf Dd2 growth)
Cc1noc(C)c1S(=O)(=O)N(C)C[C@H]1OCCCC[C@H](C)Oc2ccc(NC(=O)Nc3ccc(C(F)(F)F)cc3)cc2C(=O)N([C@H](C)CO)C[C@@H]1C	T cruzi growth 102.1 (no result: IDH1 R132H inh)
C[C@@H]1CN([C@@H](C)CO)C(=O)c2cccc(NC(=O)Nc3ccc(C(F)(F)F)cc3)c2O[C@H]1CN(C)C(=O)Nc1cccc2ccccc12	Pf Dd2 growth -88
C[C@H]1CN([C@@H](C)CO)C(=O)c2cc(/C=C/c3ccccc3)cnc2O[C@H]1CN(C)Cc1ccc2c(c1)OCO2	none
C[C@@H]1CN([C@H](C)CO)C(=O)c2cc(NC(=O)NC3CCCCC3)ccc2O[C@@H](C)CCCCO[C@@H]1CN(C)C(=O)Nc1ccccc1	Pf Dd2 growth -81 (no result: IDH1 R132H inh)
COc1ccccc1C#Cc1ccc2c(c1)O[C@@H](CN(C)Cc1cccnc1)[C@@H](C)CN([C@@H](C)CO)S2(=O)=O	none (no result: T cruzi growth)
C/C=C/c1ccc([C@H]2[C@@H](CO)N(c3nc(C)c(C)s3)[C@@H]2CNCC(C)C)cc1	Pf Dd2 growth -96.0 (no result: T cruzi growth, IDH1 R132H inh)
CN(C)C(=O)c1ccc(-c2ccc3c(c2)[C@H]2[C@H](CCN2S(=O)(=O)c2ccccc2)[C@H](CO)N3)cc1	none (no result: IDH1 R132H inh)
O=C(c1ccc(F)cc1)N1CC(=O)N2[C@H](CO)[C@H](c3ccc(-c4cccnc4)cc3)[C@H]2C1	Pf Dd2 growth -87 (no result: T cruzi growth, IDH1 R132H inh)
O=S(=O)(c1ccc(F)cc1)N1CCCCN2[C@@H](CO)[C@@H](c3ccc(-c4ccccc4F)cc3)[C@@H]2C1	none (no result: GASC1 inh, IDH1 R132H inh)
Cc1ccc(S(=O)(=O)N2C(=O)CCC2C(=O)Nc2cccc3c2CCCC3)cc1 (stereo unspecified)	none (no result: T cruzi growth, GASC1 inh, Pf Dd2 growth)
C[C@H](CO)N1C[C@H](C)[C@@H](CN(C)Cc2ccc(C(=O)Nc3ccccc3N)cc2)Oc2ccc(NS(=O)(=O)c3ccccc3)cc2CC1=O	Pf Dd2 growth -83.4
C[C@H](CO)N1C[C@H](C)[C@@H](CN(C)C(=O)Nc2ccc(F)cc2)Oc2c(NC(=O)Nc3cccc4ccccc34)cccc2C1=O	none
Cc1ccc(S(=O)(=O)N(C)C[C@@H]2OCCCC[C@@H](C)Oc3ccc(NC(=O)NC4CCCCC4)cc3C(=O)N([C@@H](C)CO)C[C@H]2C)cc1	none
CO[C@@H]1CN(C)C(=O)c2ccc(NC(=O)c3ccc(-c4ccccc4)cc3)cc2OC[C@@H](C)NC[C@@H]1C	Pf Dd2 growth -86 (no result: T cruzi growth, IDH1 R132H inh)
O=C(CSc1nc(-c2ccccc2)cs1)Nc1ccccc1	none (no result: T cruzi growth, GASC1 inh, Pf Dd2 growth)
Cc1c(NC(=O)C(C)Oc2ccc(Cl)cc2Cl)cccc1-c1nc2ccccc2o1 (stereo unspecified)	none (no result: T cruzi growth, GASC1 inh, Pf Dd2 growth)
CCCN(C)C[C@H]1OCCCC[C@@H](C)Oc2ccc(NS(=O)(=O)c3ccc(C)cc3)cc2C(=O)N([C@H](C)CO)C[C@@H]1C	none
O=C(NCCCn1cc(C(=O)NO)nn1)Nc1ccccc1	none (no result: T cruzi growth, GASC1 inh, Pf Dd2 growth)
C[C@@H]1CCCCO[C@@H](CN(C)Cc2ccc(C(=O)O)cc2)[C@H](C)CN([C@H](C)CO)C(=O)c2cc(NC(=O)C3CCCCC3)ccc2O1	none
C[C@@H]1CN([C@H](C)CO)C(=O)c2cccc(NC(=O)c3ccc(-c4nccs4)cc3)c2O[C@H]1CN(C)Cc1ccc(C(=O)Nc2ccccc2N)cc1	Pf Dd2 growth -91
N#Cc1ccc(-c2ccc(C3[C@@H]4CN(C(=O)C5CC5)C[C@H]3N4)cc2)cc1 (stereo partly specified)	Pf Dd2 growth -88! (no result: T cruzi growth, IDH1 R132H inh)
C/C=C/c1cnc2c(c1)C(=O)N([C@H](C)CO)C[C@H](C)[C@H](CN(C)S(=O)(=O)c1ccc(F)cc1)O2	none
C[C@@H]1CN([C@@H](C)CO)C(=O)c2c(c3ccccc3n2C)-c2ccccc2CO[C@@H]1CN(C)Cc1cccc(C(F)(F)F)c1	Pf Dd2 growth -90 (no result: T cruzi growth, IDH1 R132H inh)
C[C@@H]1CN([C@@H](C)CO)C(=O)c2cccc(NC(=O)c3ccc(-c4nccs4)cc3)c2O[C@@H]1CN(C)Cc1ccc(-c2ccccc2)cc1	none
Cc1ccc(S(=O)(=O)N(C)C[C@@H]2OCc3ccccc3-c3c(n(C)c4ccccc34)C(=O)N([C@@H](C)CO)C[C@H]2C)cc1	Pf Dd2 growth -81 (no result: IDH1 R132H inh)
COc1ccc(S(=O)(=O)N(C)C[C@H]2OCCCC[C@@H](C)Oc3ccc(NS(=O)(=O)c4ccc(C)cc4)cc3C(=O)N([C@H](C)CO)C[C@@H]2C)cc1	none (no result: IDH1 R132H inh)
Cc1noc(C)c1S(=O)(=O)N(C)C[C@@H]1OCc2ccccc2-c2c(n(C)c3ccccc23)C(=O)N([C@H](C)CO)C[C@@H]1C	Pf Dd2 growth -84
Cc1ccc(S(=O)(=O)N(C)C[C@H]2OCc3ccccc3-c3c(n(C)c4ccccc34)C(=O)N([C@@H](C)CO)C[C@@H]2C)cc1	Pf Dd2 growth -92 (no result: IDH1 R132H inh)
